Data reported in ChEMBL document CHEMBL1944546, “Structure-activity relationships of novel alkylides: 3-O-arylalkyl clarithromycin derivatives with improved antibacterial activities” (2012).
Values after ≈ are worked out from the molar mass of the structure shown.

What was measured:
Streptococcus pneumoniae [1] = experiment: Antibacterial activity against penicillin-, constitutive MLS-resistant Streptococcus pneumoniae PU 11 by broth microdilution method; format: functional
Procedure, shortened: (§1)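 MIC by broth microdilution following CLSI (2010) recommendations, using clinical isolates identified by 16S rDNA sequencing and labelled by genotype and phenotype. S. aureus ATCC 29213 and S. pneumoniae ATCC 49619 were run as control strains, and azithromycin, clarithromycin and 3-OH-clarithromycin were tested as reference agents.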

Streptococcus pneumoniae [2] = experiment: Antibacterial activity against efflux,penicillin-susceptible Streptococcus pneumoniae PU 09 by broth microdilution method; format: functional
Procedure, shortened: (§2)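 MIC read by broth microdilution following CLSI (2010) guidance. The clinical isolates were identified by 16S rDNA sequencing and labelled by genotype and phenotype. S. aureus ATCC 29213 and S. pneumoniae ATCC 49619 were the control strains. Azithromycin, clarithromycin and 3-OH-clarithromycin were run as reference compounds.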

Staphylococcus hominis = experiment: Antibacterial activity against methicillin-resistant, coagulase-negative, inducible MLS-resistant Staphylococcus hominis E3 by broth microdilution method; format: functional; procedure, shortened: as §1
Streptococcus pneumoniae [3] = experiment: Antibacterial activity against penicillin-susceptible, constitutive MLS-resistant Streptococcus pneumoniae PU 27 by broth microdilution method; format: functional; procedure, shortened: as §1
Streptococcus pneumoniae [4] = experiment: Antibacterial activity against erythromycin-susceptible Streptococcus pneumoniae ATCC 49619 by broth microdilution method; format: functional; procedure, shortened: as §2
[5] = system: Staphylococcus epidermidis; experiment: Antibacterial activity against methicillin-susceptible, inducible MLS-resistant Staphylococcus epidermidis E1 by broth microdilution method; format: functional; procedure, shortened: as §1
Streptococcus pyogenes [6] = experiment: Antibacterial activity against erythromycin-susceptible Streptococcus pyogenes A 3 by broth microdilution method; format: functional; procedure, shortened: as §2
Staphylococcus aureus [7] = experiment: Antibacterial activity against methicillin-, constitutive MLS-resistant […] by broth microdilution method; format: functional; procedure, shortened: as §1
Staphylococcus aureus [8] = experiment: Antibacterial activity against methicillin-, inducible MLS-resistant Staphylococcus aureus PU 32 by broth microdilution method
Staphylococcus aureus [9] = experiment: Antibacterial activity against methicillin-susceptible, inducible MLS-resistant Staphylococcus aureus PU 64 by broth microdilution method; format: functional; procedure, shortened: as §1
Streptococcus pyogenes [10] = experiment: Antibacterial activity against constitutive MLS-resistant Streptococcus pyogenes A 2 by broth microdilution method; format: functional; procedure, shortened: as §1
[11] = system: Streptococcus dysgalactiae; experiment: Antibacterial activity against efflux, erythromycin-resistant Streptococcus dysgalactiae A 1 by broth microdilution method; format: functional; procedure, shortened: as §1
[12] = system: Staphylococcus haemolyticus; experiment: Antibacterial activity against methicillin-resistant, coagulase-negative, constitutive MLS-resistant Staphylococcus haemolyticus PU 19 by broth microdilution method; format: functional; procedure, shortened: as §1
Staphylococcus aureus [13] = experiment: Antibacterial activity against erythromycin-susceptible Staphylococcus aureus ATCC 29213 by broth microdilution method; format: functional; procedure, shortened: as §2
[14] = system: Staphylococcus epidermidis; experiment: Antibacterial activity against methicillin-resistant, constitutive MLS-resistant Staphylococcus epidermidis E2 by broth microdilution method; format: functional; procedure, shortened: as §1

Row | SMILES | MIC (Streptococcus pneumoniae [1]) [µg/mL] | MIC (Streptococcus pneumoniae [2]) [µg/mL] | MIC (Staphylococcus hominis) [µg/mL] | MIC (Streptococcus pneumoniae [3]) [µg/mL] | MIC (Streptococcus pneumoniae [4]) [µg/mL] | MIC [5] [µg/mL] | MIC (Streptococcus pyogenes [6]) [µg/mL] | MIC (Staphylococcus aureus [7]) [µg/mL] | MIC (Staphylococcus aureus [8]) [µg/mL] | MIC (Staphylococcus aureus [9]) [µg/mL] | MIC (Streptococcus pyogenes [10]) [µg/mL] | MIC [11] [µg/mL] | MIC [12] [µg/mL] | MIC (Staphylococcus aureus [13]) [µg/mL] | MIC [14] [µg/mL]
1 | CC[C@H]1OC(=O)[C@H](C)[C@@H](OC/C=C/c2cncnc2)[C@H](C)[C@@H](O[C@@H]2O[C@H](C)C[C@H](N(C)C)[C@H]2O)[C@](C)(OC)C[C@@H](C)/C(=N\O)[C@H](C)[C@H]2OC(=O)O[C@@]21C | > 256 | 4 (≈ 5.34 µM) | > 256 | 32 (≈ 42.7 µM) | 0.5 (≈ 0.668 µM) | > 256 | 0.125 (≈ 0.167 µM) | > 256 | 8 (≈ 10.7 µM) | 4 (≈ 5.34 µM) | > 256 | 1 (≈ 1.34 µM) | > 256 | 8 (≈ 10.7 µM) | > 256
2 | CC[C@H]1OC(=O)[C@H](C)[C@@H](O/C=C\Cc2cncnc2)[C@H](C)[C@@H](O[C@@H]2O[C@H](C)C[C@H](N(C)C)[C@H]2O)[C@](C)(OC)C[C@@H](C)/C(=N\OCc2ccccc2)[C@H](C)[C@H]2OC(=O)O[C@@]21C | 32 (≈ 38.1 µM) | 1 (≈ 1.19 µM) |  | 16 (≈ 19.1 µM) | 0.25 (≈ 0.298 µM) |  |  |  | 1 (≈ 1.19 µM) |  |  |  | 64 (≈ 76.3 µM) | 2 (≈ 2.38 µM) | 
3 | C=CCO[C@H]1[C@H](C)[C@@H](O[C@@H]2O[C@H](C)C[C@H](N(C)C)[C@H]2O)[C@](C)(OC)C[C@@H](C)/C(=N\O)[C@H](C)[C@@H](O)[C@](C)(O)[C@@H](CC)OC(=O)[C@@H]1C | > 256 | 32 (≈ 49.6 µM) |  | 128 (≈ 198 µM) | 16 (≈ 24.8 µM) |  |  |  | 128 (≈ 198 µM) |  |  |  | > 256 | 256 (≈ 397 µM) | 
4 | CC[C@H]1OC(=O)[C@H](C)[C@@H](OCC#Cc2cccnc2)[C@H](C)[C@@H](O[C@@H]2O[C@H](C)C[C@H](N(C)C)[C@H]2O)[C@](C)(OC)C[C@@H](C)/C(=N\OCc2ccccc2Cl)[C@H](C)[C@H]2OC(=O)O[C@@]21C | 32 (≈ 36.8 µM) |  |  |  | 16 (≈ 18.4 µM) |  |  |  | 64 (≈ 73.5 µM) |  |  |  | 64 (≈ 73.5 µM) | 64 (≈ 73.5 µM) | 
5 | C=CCO[C@H]1[C@H](C)[C@@H](O[C@@H]2O[C@H](C)C[C@H](N(C)C)[C@H]2O)[C@](C)(OC)C[C@@H](C)C(=O)N[C@H](C)[C@@H](O)[C@](C)(O)[C@@H](CC)OC(=O)[C@@H]1C | > 256 | > 256 |  | > 256 | > 256 |  |  |  | > 256 |  |  |  | > 256 | > 256 | 
6 | CC[C@H]1OC(=O)[C@H](C)[C@@H](OC/C=C/c2ccc(-n3ccnc3)cc2)[C@H](C)[C@@H](O[C@@H]2O[C@H](C)C[C@H](N(C)C)[C@H]2O)[C@](C)(OC)C[C@@H](C)/C(=N\OCc2ccccc2Cl)[C@H](C)[C@H]2OC(=O)O[C@@]21C | 32 (≈ 34.1 µM) | 16 (≈ 17.1 µM) |  | 32 (≈ 34.1 µM) | 16 (≈ 17.1 µM) |  |  |  | 32 (≈ 34.1 µM) |  |  |  | 32 (≈ 34.1 µM) | 32 (≈ 34.1 µM) | 
7 | CC[C@H]1OC(=O)[C@H](C)[C@@H](OC/C=C/c2cncnc2)[C@H](C)[C@@H](O[C@@H]2O[C@H](C)C[C@H](N(C)C)[C@H]2O)[C@](C)(OC)C[C@@H](C)C(=O)[C@H](C)[C@@H](O)[C@]1(C)O | 128 (≈ 181 µM) | 16 (≈ 22.6 µM) | > 256 | 128 (≈ 181 µM) | 8 (≈ 11.3 µM) | > 256 | 8 (≈ 11.3 µM) | > 256 | > 256 | > 256 | > 256 | 16 (≈ 22.6 µM) | > 256 | > 256 | > 256
8 | CC[C@H]1OC(=O)[C@H](C)[C@@H](OC/C=C/c2cncnc2)[C@H](C)[C@@H](O[C@@H]2O[C@H](C)C[C@H](N(C)C)[C@H]2O)[C@](C)(OC)C[C@@H](C)/C(=N\O)[C@H](C)[C@@H](O)[C@]1(C)O | > 256 | 32 (≈ 44.3 µM) | > 256 | 128 (≈ 177 µM) | 16 (≈ 22.1 µM) | > 256 | 8 (≈ 11.1 µM) | > 256 | > 256 | > 256 | > 256 | 16 (≈ 22.1 µM) | > 256 | > 256 | > 256
9 | CC[C@H]1OC(=O)[C@H](C)[C@@H](OCC#Cc2cncnc2)[C@H](C)[C@@H](O[C@@H]2O[C@H](C)C[C@H](N(C)C)[C@H]2O)[C@](C)(OC)C[C@@H](C)/C(=N\OCc2ccccc2Cl)[C@H](C)[C@H]2OC(=O)O[C@@]21C | 32 (≈ 36.7 µM) |  |  |  | 16 (≈ 18.4 µM) |  |  |  | 32 (≈ 36.7 µM) |  |  |  | 32 (≈ 36.7 µM) | 32 (≈ 36.7 µM) | 
